Active and inactive are the calls of the source. The calls are words filed in the database; no cut-off is given here.
How the values were obtained:
[1] = Metal chelating activity assessed as compound-Al3+ complex formation at 37.5 uM after 30 mins by UV spectrometry method
In short: (§1)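 Compound and metal salt (CuCl2, ZnCl2, FeSO4 or AlCl3), each 37.5 µM final in methanol, incubated 30 min at room temperature. UV-vis spectra recorded from 200 to 600 nm and compared with the compound alone.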

[2] = target: T1, Amyloid-beta precursor protein (Homo sapiens, UniProt P05067); test: Inhibition of human amyloid beta (1 to 42) self-induced aggregation at 25 uM after 24 hrs by Thioflavin T based fluorometric assay relative to control
In short: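 Aβ1-42 (25 µM final) incubated with compound (25 µM final) in 50 mM phosphate buffer, pH 7.4, for 24 h at 37 °C under a sealing film. ThT (5 µM) in 50 mM glycine-NaOH, pH 8.5, then added and fluorescence measured. Triplicate; mean ± SD of three independent experiments.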

[3] = Inhibition of Cu2+ induced human amyloid beta (1 to 42) aggregation at 25 uM after 24 hrs by Thioflavin T based fluorometric assay relative to control
In short: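 Aβ1-42 (25 µM) and Cu2+ (25 µM) in HEPES buffer (20 mM, pH 6.6, 150 mM NaCl), with or without compound (25 µM final), incubated 24 h at 37 °C. ThT (5 µM) in glycine-NaOH, pH 8.5, added and fluorescence read. Triplicate; three independent experiments.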

Homo sapiens [4] = species: Homo sapiens; test: Anti-inflammatory activity in […] cells assessed as inhibition of LPS-stimulated TNFalpha release preincubated for 30 mins followed by LPS stimulation and measured after 24 hrs by ELISA; type: functional, cell-based
In short: (§2)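 Confluent BV-2 cells in DMEM preincubated 30 min with compound, tested over 0.5–10 µM, then stimulated with LPS (1.0 µg/mL) for 24 h. Released TNF-α measured by ELISA following kit instructions. Triplicate wells; mean ± SD of three independent experiments.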

[5] = Anti-inflammatory activity in […] cells assessed as inhibition of LPS-stimulated TNFalpha release at 10 uM preincubated for 30 mins followed by LPS stimulation and measured after 24 hrs by ELISA relative to control; type: functional; conditions: BV-2; in short: as §2
[6] = Antioxidant activity assessed as trolox equivalent of APPH-induced radical scavenging activity at 5 uM preincubated for 15 mins followed by AAPH addition measured every minute for 90 mins by ORAC fluorescein assay; type: functional
In short: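 ORAC-FL in 75 mM phosphate buffer, pH 7.4. Fluorescein (150 nM final) and sample (tested at 1–10 µM) incubated 15 min at 37 °C. AAPH (12 mM final) then added, and fluorescence (ex 485/em 535 nm) read every minute for 90 min. Trolox standard 1–8 µM; result expressed as µM Trolox equivalent per µM compound. Duplicate wells; three independent experiments.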

[7] = Effect on NO release in […] cells up to 10 uM after 24 hrs by Griess reagent based assay; type: ADME, cell-based
In short: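 BV-2 cells in DMEM treated with compound alone, without LPS, up to 10 µM. Nitrite in culture supernatant measured by Griess reagent (A540) against a NaNO2 standard curve. Mean ± SD of three independent experiments.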

[8] = Effective permeability of the compound in PBS/EtOH at 100 ug/ml after 18 hrs by PAMPA; type: ADME; conditions: read-out: Peff
[9] = Effect on TNFalpha release in […] cells up to 10 uM after 24 hrs by ELISA; type: ADME, cell-based
In short: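 BV-2 cells exposed to compound up to 10 µM with no added LPS. TNF-α in the medium measured by ELISA. Mean ± SD of three independent experiments.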

[10] = target: T1, Amyloid-beta precursor protein; test: Disaggregation of self-induced preformed fibrils of human amyloid beta (1 to 42) at 25 uM after 24 hrs by Thioflavin T based fluorometric assay relative to control
In short: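 Aβ1-42 diluted in HEPES buffer (20 mM, pH 6.6, 150 mM NaCl) and pre-aggregated 24 h at 37 °C. Compound (25 µM) then added for another 24 h at 37 °C on a sealed plate. Remaining fibrils read by ThT fluorescence in glycine-NaOH, pH 8.5. Triplicate; three independent experiments.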

Acetylcholinesterase [11] = target: T2, Acetylcholinesterase (Rattus norvegicus, UniProt P37136); test: Inhibition of rat cortex AChE using acetylthiocholine iodide as substrate after 15 mins by Ellman's method
T2 sequence (P37136 whole entry): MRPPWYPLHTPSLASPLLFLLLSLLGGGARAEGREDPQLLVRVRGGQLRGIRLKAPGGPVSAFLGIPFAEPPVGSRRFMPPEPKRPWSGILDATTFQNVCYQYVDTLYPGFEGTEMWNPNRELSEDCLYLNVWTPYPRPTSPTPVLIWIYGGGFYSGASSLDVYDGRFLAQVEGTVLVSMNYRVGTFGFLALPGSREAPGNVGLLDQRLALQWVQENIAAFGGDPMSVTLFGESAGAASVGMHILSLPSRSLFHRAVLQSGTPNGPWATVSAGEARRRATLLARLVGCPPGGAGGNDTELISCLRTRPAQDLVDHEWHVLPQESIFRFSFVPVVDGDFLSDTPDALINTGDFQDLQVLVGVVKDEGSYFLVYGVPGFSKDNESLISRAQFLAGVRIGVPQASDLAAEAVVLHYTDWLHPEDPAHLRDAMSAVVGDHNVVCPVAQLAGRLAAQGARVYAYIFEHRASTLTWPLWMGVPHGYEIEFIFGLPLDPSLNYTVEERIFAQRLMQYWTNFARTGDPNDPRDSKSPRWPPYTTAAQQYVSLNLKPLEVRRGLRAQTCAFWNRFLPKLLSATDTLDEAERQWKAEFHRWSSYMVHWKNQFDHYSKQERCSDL

Homo sapiens [12] = species: Homo sapiens; test: Anti-inflammatory activity in […] cells assessed as inhibition of LPS-stimulated NO release preincubated for 30 mins followed by LPS stimulation and measured after 24 hrs by Griess reagent based assay; type: functional, cell-based
Acetylcholinesterase [13] = target: Acetylcholinesterase (Electrophorus electricus, UniProt O42275); test: Inhibition of electric eel AChE using acetylthiocholine iodide as substrate after 15 mins by Ellman's method
[14] = Metal chelating activity assessed as compound-Zn2+ complex formation at 37.5 uM after 30 mins by UV spectrometry method; in short: as §1
[15] = target: T1, Amyloid-beta precursor protein; test: Inhibition of human amyloid beta (1 to 42) self-induced aggregation after 24 hrs by Thioflavin T based fluorometric assay
In short: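 Self-induced Aβ1-42 aggregation (25 µM peptide) in phosphate buffer, pH 7.4, for 24 h at 37 °C with varying compound concentrations. Aggregation read by ThT fluorescence (5 µM ThT, glycine-NaOH pH 8.5).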

[16] = Metal chelating activity assessed as compound-Cu2+ complex formation at 37.5 uM after 30 mins by UV spectrometry method; in short: as §1

T1 sequence (P05067 whole entry): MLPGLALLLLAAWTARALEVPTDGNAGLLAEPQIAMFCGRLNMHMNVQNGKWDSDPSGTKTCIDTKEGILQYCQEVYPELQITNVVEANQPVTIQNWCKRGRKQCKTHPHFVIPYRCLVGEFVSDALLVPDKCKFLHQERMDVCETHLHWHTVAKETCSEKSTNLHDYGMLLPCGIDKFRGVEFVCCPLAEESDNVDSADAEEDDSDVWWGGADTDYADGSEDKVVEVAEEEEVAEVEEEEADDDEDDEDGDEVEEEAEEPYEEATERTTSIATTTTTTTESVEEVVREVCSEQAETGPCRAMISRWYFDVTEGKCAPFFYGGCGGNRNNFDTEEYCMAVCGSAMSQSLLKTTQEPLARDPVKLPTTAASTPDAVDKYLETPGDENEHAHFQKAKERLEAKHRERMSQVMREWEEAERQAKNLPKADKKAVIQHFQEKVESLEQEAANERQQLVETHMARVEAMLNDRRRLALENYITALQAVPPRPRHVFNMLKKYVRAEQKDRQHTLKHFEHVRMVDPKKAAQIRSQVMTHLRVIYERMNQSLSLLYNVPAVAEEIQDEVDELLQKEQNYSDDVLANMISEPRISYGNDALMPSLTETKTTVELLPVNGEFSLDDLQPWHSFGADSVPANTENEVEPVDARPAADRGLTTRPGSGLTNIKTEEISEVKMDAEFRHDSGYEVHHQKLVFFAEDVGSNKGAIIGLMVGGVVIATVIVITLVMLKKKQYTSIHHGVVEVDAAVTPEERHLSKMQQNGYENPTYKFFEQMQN
Acetylcholinesterase (Electrophorus electricus, UniProt O42275), sequence (O42275 whole entry): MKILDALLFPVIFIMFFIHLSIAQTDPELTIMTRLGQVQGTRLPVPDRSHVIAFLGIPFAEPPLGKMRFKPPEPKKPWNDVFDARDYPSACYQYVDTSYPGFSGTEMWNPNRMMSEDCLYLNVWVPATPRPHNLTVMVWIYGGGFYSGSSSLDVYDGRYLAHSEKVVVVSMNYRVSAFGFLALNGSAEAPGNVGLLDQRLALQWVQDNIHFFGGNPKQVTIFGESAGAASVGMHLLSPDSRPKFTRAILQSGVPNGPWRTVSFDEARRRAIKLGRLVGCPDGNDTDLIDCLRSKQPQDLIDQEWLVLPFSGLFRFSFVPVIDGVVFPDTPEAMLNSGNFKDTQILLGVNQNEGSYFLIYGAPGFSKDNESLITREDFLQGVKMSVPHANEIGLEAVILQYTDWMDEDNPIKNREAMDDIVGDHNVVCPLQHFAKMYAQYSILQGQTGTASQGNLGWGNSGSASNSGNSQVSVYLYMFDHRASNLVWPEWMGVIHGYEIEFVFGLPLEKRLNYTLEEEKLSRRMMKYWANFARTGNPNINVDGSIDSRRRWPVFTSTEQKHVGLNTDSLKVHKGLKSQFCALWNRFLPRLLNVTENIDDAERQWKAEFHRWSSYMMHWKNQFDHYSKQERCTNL

Compound: CCN(CCCCNC(=O)c1cc(O)c(C(=O)NCCCCN(CC)Cc2ccccc2OC)cc1O)Cc1ccccc1OC
- Activity [1]: Active
- inhibition [2]: 96.2%
- inhibition [3]: 71.7%
- inhibition (Homo sapiens [4]): Dose-dependent effect
- inhibition at 10 µM [5]: 55.3%
- Activity [6]: 0.97 equiv
- Activity [7]: Non-Toxic
- Papp at 18 h, 100 ug/ml [8]: 44.5 nm/s
- Activity [9]: Non-Toxic
- Activity [10]: 75.2%
- IC50 (Acetylcholinesterase [11]): 0.56 µM
- inhibition (Homo sapiens [12]): Dose-dependent effect
- IC50 (Acetylcholinesterase [13]): 5.12 µM
- Activity [14]: inactive
- IC50 [15]: 3.05 µM
- Activity [16]: Active
